According to ChEMBL document CHEMBL1137007, “Synthesis of 4-substituted pyrido[2,3-d]pyrimidin-4(1H)-one as analgesic and anti-inflammatory agents” (Bioorg Med Chem Lett, 2009):

Tests used:
Rattus norvegicus [1] = assay: Antiinflammatory activity in rat assessed as inhibition of carrageenan-induced paw oedema at 10 mg/kg, po after 30 mins; type: functional; set-up: scale not given: the % may be the effect or the level left
Method in brief: (§1)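 Rats, six per group, were dosed orally (10 or 20 mg/kg, suspension in 1% carboxymethyl cellulose) before carrageenan paw injection. Paw volume was read by mercury-displacement plethysmography just before and 30 min, 1, 2 and 3 h after carrageenan. %inhibition = 100[1 − (a − x)/(b − y)], with the test group's pre/post volumes set against the vehicle control group's. Reported as mean ± SEM (n = 6) with ANOVA.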

Rattus norvegicus [2] = assay: Antiinflammatory activity in rat assessed as inhibition of carrageenan-induced paw oedema at 20 mg/kg, po after 30 mins; type: functional; set-up: scale not given: the % may be the effect or the level left; method in brief: as §1
Rattus norvegicus [3] = assay: Antiinflammatory activity in rat assessed as inhibition of carrageenan-induced paw oedema at 10 mg/kg, po after 1 hr; type: functional; set-up: scale not given: the % may be the effect or the level left; method in brief: as §1
Rattus norvegicus [4] = assay: Antiinflammatory activity in rat assessed as inhibition of carrageenan-induced paw oedema at 20 mg/kg, po after 1 hr; type: functional; set-up: scale not given: the % may be the effect or the level left; method in brief: as §1
Rattus norvegicus [5] = assay: Antiinflammatory activity in rat assessed as inhibition of carrageenan-induced paw oedema at 10 mg/kg, po after 2 hrs; type: functional; set-up: scale not given: the % may be the effect or the level left; method in brief: as §1
Rattus norvegicus [6] = assay: Antiinflammatory activity in rat assessed as inhibition of carrageenan-induced paw oedema at 20 mg/kg, po after 2 hrs; type: functional; set-up: scale not given: the % may be the effect or the level left; method in brief: as §1
Rattus norvegicus [7] = assay: Antiinflammatory activity in rat assessed as inhibition of carrageenan-induced paw oedema at 10 mg/kg, po after 3 hrs; type: functional; set-up: scale not given: the % may be the effect or the level left; method in brief: as §1
Rattus norvegicus [8] = assay: Antiinflammatory activity in rat assessed as inhibition of carrageenan-induced paw oedema at 20 mg/kg, po after 3 hrs; type: functional; set-up: scale not given: the % may be the effect or the level left; method in brief: as §1
Rattus norvegicus [9] = assay: Toxicity in Wistar albino rat assessed as ulcer index at 20 mg/kg, ip administered once daily for 3 days; type: organism-based; set-up: dose 20 mg/kg, route intraperitoneal; settings: in vivo, 72 h
Method in brief: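 Wistar albino rats of either sex (150–200 g), six per group, housed at 25 °C, 45–55% RH, 12-h light/dark cycle and acclimatized one week. Dosing was intraperitoneal as a suspension in 10% v/v Tween-80, with a vehicle-only control group. Animals were fasted 36 h, then pylorus-ligated (Shay method) on day 4 and sacrificed 4 h later for ulcer index. Values are mean ± SEM (n = 6), analysed by one-way ANOVA.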

Mus musculus [10] = assay: Analgesic activity in Wister albino mice at 10 mg/kg, po after 1 hr by tail-flick test
Mus musculus [11] = assay: Analgesic activity in Wister albino mice at 20 mg/kg, po after 1 hr by tail-flick test
Mus musculus [12] = assay: Analgesic activity in Wister albino mice at 10 mg/kg, po after 2 hrs by tail-flick test
Mus musculus [13] = assay: Analgesic activity in Wister albino mice at 20 mg/kg, po after 2 hrs by tail-flick test
Mus musculus [14] = assay: Analgesic activity in Wister albino mice at 10 mg/kg, po after 3 hrs by tail-flick test
Mus musculus [15] = assay: Analgesic activity in Wister albino mice at 20 mg/kg, po after 3 hrs by tail-flick test
Mus musculus [16] = assay: Analgesic activity in Wister albino mice at 10 mg/kg, po after 30 mins by tail-flick test
Mus musculus [17] = assay: Analgesic activity in Wister albino mice at 20 mg/kg, po after 30 mins by tail-flick test

Row | Structure (SMILES) | Activity (Rattus norvegicus [1]) | Activity (Rattus norvegicus [2]) | Activity (Rattus norvegicus [3]) | Activity (Rattus norvegicus [4]) | Activity (Rattus norvegicus [5]) | Activity (Rattus norvegicus [6]) | Activity (Rattus norvegicus [7]) | Activity (Rattus norvegicus [8]) | UI (Rattus norvegicus [9]) | Activity (Mus musculus [10]) | Activity (Mus musculus [11]) | Activity (Mus musculus [12]) | Activity (Mus musculus [13]) | Activity (Mus musculus [14]) | Activity (Mus musculus [15]) | Activity (Mus musculus [16]) | Activity (Mus musculus [17])
1 | Nc1nc(=O)[nH]c2nc3[nH]c(=S)[nH]c(=O)c3c(-c3ccc(N4CCCCC4)cc3)c12 | 33% | 40% | 39% | 46% | 43% | 48% | 29% | 35% | 0.72 | 43% | 51% | 46% | 53% | 33% | 44% | 39% | 48%
2 | CN1CCN(c2ccc(-c3c4c(=O)[nH]c(=S)[nH]c4nc4[nH]c(=S)sc(=N)c34)cc2)CC1 | 31% | 39% | 32% | 40% | 37% | 46% | 22% | 31% | 0.85 | 35% | 46% | 38% | 49% | 29% | 38% | 32% | 42%
3 | Nc1nc(=S)[nH]c2nc3[nH]c(=S)[nH]c(=O)c3c(-c3ccc(N4CCOCC4)cc3)c12 | 33% | 39% | 40% | 46% | 43% | 49% | 29% | 38% | 0.67 | 45% | 49% | 49% | 55% | 33% | 46% | 42% | 48%
4 | Cc1nc2nc3[nH]c(=S)[nH]c(=O)c3c(-c3ccc(N4CCCCC4)cc3)c2c(=O)[nH]1 | 29% | 36% | 33% | 39% | 34% | 41% | 26% | 34% | 0.9 | 43% | 56% | 48% | 56% | 35% | 42% | 37% | 48%
5 | O=c1[nH]cnc2nc3[nH]c(=S)[nH]c(=O)c3c(-c3ccc(N4CCOCC4)cc3)c12 | 31% | 39% | 36% | 42% | 38% | 46% | 29% | 36% | 0.86 | 38% | 47% | 45% | 53% | 29% | 36% | 30% | 44%
6 | Nc1ncnc2nc3[nH]c(=S)[nH]c(=O)c3c(-c3ccc(N4CCOCC4)cc3)c12 | 35% | 43% | 40% | 47% | 42% | 49% | 30% | 38% | 0.7 | 43% | 57% | 46% | 58% | 27% | 36% | 38% | 55%
7 | CN1CCN(c2ccc(-c3c4c(N)ncnc4nc4[nH]c(=S)[nH]c(=O)c34)cc2)CC1 | 35% | 43% | 37% | 48% | 38% | 50% | 31% | 38% | 0.69 | 43% | 58% | 45% | 58% | 36% | 43% | 39% | 50%
8 | N=c1sc(=S)[nH]c2nc3[nH]c(=S)[nH]c(=O)c3c(-c3ccc(N4CCCCC4)cc3)c12 | 33% | 37% | 38% | 40% | 39% | 46% | 25% | 33% | 0.73 | 42% | 53% | 48% | 56% | 34% | 39% | 38% | 51%
9 | Nc1ncnc2nc3[nH]c(=S)[nH]c(=O)c3c(-c3ccc(N4CCCCC4)cc3)c12 | 33% | 42% | 39% | 45% | 40% | 48% | 32% | 39% | 0.58 | 49% | 57% | 52% | 59% | 32% | 38% | 41% | 55%
10 | N#Cc1c(N)nc2[nH]c(=S)[nH]c(=O)c2c1-c1ccc(N2CCOCC2)cc1 | 41% | 50% | 48% | 61% | 50% | 63% | 36% | 47% | 0.54 | 47% | 63% | 53% | 66% | 31% | 43% | 45% | 59%
11 | CN1CCN(c2ccc(-c3c(C#N)c(N)nc4[nH]c(=S)[nH]c(=O)c34)cc2)CC1 | 39% | 48% | 40% | 55% | 46% | 60% | 31% | 37% | 0.51 | 60% | 68% | 64% | 72% | 44% | 52% | 53% | 67%
12 | Nc1nc(=S)[nH]c2nc3[nH]c(=S)[nH]c(=O)c3c(-c3ccc(N4CCCCC4)cc3)c12 |  |  |  |  |  |  |  |  | 0.69 |  |  |  |  |  |  |  | 
13 | O=c1[nH]cnc2nc3[nH]c(=S)[nH]c(=O)c3c(-c3ccc(N4CCCCC4)cc3)c12 | 30% | 35% | 34% | 41% | 38% | 44% | 27% | 32% | 0.89 | 36% | 50% | 45% | 55% | 33% | 39% | 32% | 40%
14 | N=c1sc(=S)[nH]c2nc3[nH]c(=S)[nH]c(=O)c3c(-c3ccc(N4CCOCC4)cc3)c12 | 25% | 30% | 28% | 34% | 31% | 42% | 21% | 30% | 0.89 | 41% | 53% | 44% | 56% | 32% | 44% | 39% | 49%
15 | O=C([O-])Cc1ccccc1Nc1c(Cl)cccc1Cl.[Na+] [DICLOFENAC SODIUM] | 32% | 45% | 38% | 52% | 39% | 60% | 33% | 42% | 1.65 | 43% | 55% | 45% | 62% | 33% | 39% | 37% | 46%
